Assay results as given in ChEMBL document CHEMBL1123129, “Hypolipidemic activity of indan-1,3-dione derivatives in rodents” (J Med Chem, 1985).

Legend:
[1] = biological target: T1, Cholesterol 7-alpha-hydroxylase (Cytochrome P450 7A1) (Mus musculus, UniProt Q64505); assay: In vivo effect on Cholesterol 7-alpha-hydroxylase activity in CF1 mice after 16 days at 10 mg/kg oral dose; assay type: functional, organism-based; parameters: dose 10 mg/kg, route oral; details: read-out: Control
Outline: (§1)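 CF1 male mice are dosed orally at 10–60 mg/kg per day for 16 days, with 1% CMC as the control vehicle. Liver is homogenized at 10% in 0.25 M sucrose + 0.001 M EDTA, pH 7.2. Enzymes are assayed by literature methods, with Lowry protein. Activity is given as % of control (X ± SD, N = 6), with p from Student's t test.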

[2] = biological target: T1, Cholesterol 7-alpha-hydroxylase (Cytochrome P450 7A1); assay: In vivo effect on Cholesterol 7-alpha-hydroxylase activity in CF1 mice after 16 days at 60 mg/kg oral dose; assay type: functional, organism-based; parameters: dose 60 mg/kg, route oral; details: read-out: Control; outline: as §1
[3] = tested on: Mus musculus; assay: Compound was evaluated for the hypolipidemic activity in CF1 male mice at a dose of 20 mg/kg orally for Serum cholesterol at 9th day; assay type: functional; details: route oral
Outline: (§2)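 CF1 male mice received the agent orally in 1% CMC at 10–60 mg/kg per day. Tail-vein blood was taken on days 9 and 16. Serum cholesterol was measured by modified Liebermann–Burchard on duplicate 25-µL samples, and serum triglyceride on day 16 in duplicate 50-µL samples. Values are % of vehicle control, mean ± SD, N = 6; Student's t test.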

[4] = tested on: Mus musculus; assay: Compound was evaluated for the hypolipidemic activity in CF1 male mice at a dose of 20 mg/kg orally for Serum triglyceride at 16th day; assay type: functional; details: route oral; outline: as §2
[5] = tested on: Mus musculus; assay: Compound was evaluated for the hypolipidemic activity in CF1 male mice at a dose of 40 mg/kg orally for Serum triglyceride at 16th day; assay type: functional; details: route oral; outline: as §2
[6] = biological target: T2, Sterol O-acyltransferase 1 (Mus musculus) (UniProt Q61263); assay: In Vivo effect for the hypolipidemic activity on Acyl-COA cholesterol acyltransferase in CF1 mice after 16 days of oral administration at a dose of 20 mg/kg; assay type: functional, organism-based; parameters: dose 20 mg/kg; outline: as §1
T2 sequence (whole entry): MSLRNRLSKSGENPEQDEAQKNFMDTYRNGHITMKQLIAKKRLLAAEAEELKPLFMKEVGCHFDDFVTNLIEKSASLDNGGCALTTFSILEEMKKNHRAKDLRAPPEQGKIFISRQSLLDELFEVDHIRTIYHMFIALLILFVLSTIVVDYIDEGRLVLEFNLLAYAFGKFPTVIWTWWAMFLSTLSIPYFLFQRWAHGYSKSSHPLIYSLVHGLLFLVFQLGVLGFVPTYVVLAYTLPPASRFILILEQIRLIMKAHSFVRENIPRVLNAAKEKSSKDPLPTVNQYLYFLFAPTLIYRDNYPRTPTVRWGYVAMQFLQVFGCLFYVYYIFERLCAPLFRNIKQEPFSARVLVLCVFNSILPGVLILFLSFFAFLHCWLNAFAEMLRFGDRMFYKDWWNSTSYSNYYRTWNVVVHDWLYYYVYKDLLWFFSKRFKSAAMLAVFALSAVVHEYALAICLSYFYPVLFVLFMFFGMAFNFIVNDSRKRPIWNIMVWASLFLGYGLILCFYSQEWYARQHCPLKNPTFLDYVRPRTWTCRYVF

[7] = tested on: Rattus norvegicus; assay: Compound was evaluated for the hypolipidemic activity at 20 mg/kg per day orally for 14 days on cholesterol content in rat lipoprotein chylomicron; assay type: functional; details: route oral
Outline: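 Male Sprague–Dawley rats (~300 g) were dosed orally each day. Blood was drawn from the abdominal vein. Lipoprotein fractions (chylomicron, VLDL, LDL, HDL) were separated by the Hatch–Lees and Havel methods. Each fraction was assayed for cholesterol, triglyceride (enzymatic kit), neutral lipids, phospholipids and Lowry protein. Values are % of 1% CMC vehicle control, N = 6.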

[8] = tested on: Rattus norvegicus; assay: Compound was evaluated for the hypolipidemic activity at 20 mg/kg per day orally for 14 days on lipid content in rat small intestine.; assay type: functional; details: route oral
Outline: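 Male Sprague–Dawley rats were dosed orally for 14 days. Liver, small intestine and a 24-h fecal collection were lipid-extracted. Extracts were assayed for cholesterol (modified Liebermann–Burchard), triglyceride (enzymatic kit), neutral lipids, phospholipids and protein. Values are % of 1% CMC vehicle control, mean ± SD, N = 6.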

[9] = tested on: Rattus norvegicus; assay: Compound was evaluated for the hypolipidemic activity in Sprague-Dawley rats at a dose of 20 mg/kg orally for Serum triglyceride at 16th day; assay type: functional; details: route oral
Outline: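 Sprague–Dawley male rats (~350 g) received 20 mg/kg per day orally, with 1% CMC as the vehicle control; N = 6. Tail-vein blood was taken between 8:00 and 9:30 a.m. on days 9 and 16 and spun for 3 min to obtain serum. Cholesterol was measured by a modified Liebermann–Burchard reaction and triglyceride by kit. Values are % control ± SD; significance by Student's t test.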

T1 sequence (Q64505 whole entry): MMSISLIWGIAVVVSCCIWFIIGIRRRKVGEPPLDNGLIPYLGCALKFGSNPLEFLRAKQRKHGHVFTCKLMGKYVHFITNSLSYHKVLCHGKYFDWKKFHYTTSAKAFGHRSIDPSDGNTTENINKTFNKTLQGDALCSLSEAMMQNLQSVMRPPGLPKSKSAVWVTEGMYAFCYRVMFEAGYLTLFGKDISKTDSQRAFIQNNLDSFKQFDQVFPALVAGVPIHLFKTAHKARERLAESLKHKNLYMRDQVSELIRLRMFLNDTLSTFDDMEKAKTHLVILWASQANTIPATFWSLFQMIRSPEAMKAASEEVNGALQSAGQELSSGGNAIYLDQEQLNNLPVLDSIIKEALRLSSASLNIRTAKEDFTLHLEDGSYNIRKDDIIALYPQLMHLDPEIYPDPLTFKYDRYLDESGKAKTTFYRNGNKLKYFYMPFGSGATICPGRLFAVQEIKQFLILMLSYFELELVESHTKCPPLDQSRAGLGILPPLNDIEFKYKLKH

Question: What does the source list for `COc1ccc(C2C(=O)c3ccccc3C2=O)cc1` [ANISINDIONE]?
Answer: activity at 384 h [1]: 52%; activity at 384 h [2]: 60%; Control [3]: 67%; Control [4]: 48%; Control [5]: 73%; Control [6]: 48%; Control [7]: 96%; Control [8]: 100%; Control [9]: 59%
